Compound activity as filed in PubChem.
The list is not random: actives were taken first. Their share in the collection is about 3.7%.
MPTP block – permeability transition pore inhibition; isolated mouse mitochondria, Ca2+ swelling absorbance, 30 min; inhibition, % at 10 µM; 1.4% of 360,000 active;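 active = inhibition of 50% or more, scaled per plate between neutral and stimulator controls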;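 note: 0% = DMSO wells given calcium and 100% = 1 mM EGTA wells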
procasp7 counter – activates human procaspase-7, counter-screen for procaspase-3 activators | P55210 | recombinant procaspase-7, Ac-DEVD-pNA absorbance 405 nm; D23A/D198A/D206A triple mutant, cannot self-cleave; scale: DMSO 0, 5 µM enzyme 100 | activation, % at 8.5 µM | 0.093% of 330,000 active;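 active = percent activation above the screen-wide mean plus 3 SD, cut at about 25% in these data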
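System: Uncleavable procaspase-7 mutant enzyme; Amount: 2 µM procaspase-7 mutant as dispensed; Schedule: 1 h compound preincubation, 2 h substrate cleavage, 25 °C; Measured by: 405 nm absorbance of p-nitroaniline; Evaluation: percent activation from buffer-corrected 0–120 min absorbance change; Control set: low DMSO alone, high DMSO plus 5 µM PC-7.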
aDG glyco act – increases alpha dystroglycan glycosylation. 0.22% of 360,000 active. Pro5-aDG cells, alpha-DG glycosylation AlphaScreen (IIH6); 0% Pro5, 100% B10-LARGE cell signal. activation, % at 10 µM;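 active = activation of at least 8% versus controls, or a plate z-score of at least 8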;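 note: Pro5 are CHO cells carrying HIG-tagged alpha-DG that lacks glycosylation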
procasp3 activ – activators of human procaspase-3. recombinant procaspase-3 D3A, Ac-DEVD-pNA absorbance 405 nm. activation, % at 8.5 µM. 0.11% of 330,000 active. AID 463141;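 active = activation above the mean of all tested compounds plus 3 SD, cut at about 21% in these data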;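 note: 0% = DMSO alone and 100% = DMSO wells spiked with extra 5 µM PC-3 D3A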
Target sequence (P42574 whole entry D9A/D28A/D175A): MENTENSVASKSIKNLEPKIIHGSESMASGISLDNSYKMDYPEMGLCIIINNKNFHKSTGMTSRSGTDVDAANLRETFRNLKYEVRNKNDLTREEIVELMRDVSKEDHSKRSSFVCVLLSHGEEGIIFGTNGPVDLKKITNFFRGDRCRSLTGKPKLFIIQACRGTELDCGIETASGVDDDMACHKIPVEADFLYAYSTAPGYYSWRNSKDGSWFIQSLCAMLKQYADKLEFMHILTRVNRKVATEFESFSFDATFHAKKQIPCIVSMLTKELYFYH
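Evaluation: percent activation relative to control range; Material: Procaspase-3 D3A mutant, all three cleavage aspartates alanine; Compound: single dose, 8.5 µM nominal compound, 0.8% DMSO; Replication: one well per compound; Signal: absorbance at 405 nm, 0 and 120 min; Schedule: 1 h preincubation plus 2 h reaction at 25 °C.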
GRIN3A LBD mod – NR3A (human) ligand-binding domain modulation | NR3A LBD differential scanning fluorimetry, Tm shift; 0% = protein alone, 100% = glycine-bound protein | Tm shift relative to glycine control, % at 25 µM | 2.5% of 340,000 active | AID 1259313;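 active = melting temperature shift of at least 10% of the positive control shift, at one fixed dose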
Starred values were filed as active, the others as inactive; . = not tested or not shown.

SMILES	MPTP block	procasp7 counter	aDG glyco act	procasp3 activ	GRIN3A LBD mod
Cc1ccc(-c2c(C(=O)O)c(C(=O)O)c3n2CSC3)cc1	0	-7	0	5	0
COc1ccc(OC)c(Nc2ccc(Nc3cc(OC)ccc3OC)nn2)c1	9	-1	0	-4	6
Cc1ccc(S(=O)(=O)CCC(=O)NC2CCCC2)cc1	0	-2	0	-2	1
COc1ccccc1NNC(=O)c1cc(C(C)(C)C)nn1Cc1ccccc1	3	1	0	-8	1
O=C(N/N=C/c1cccc(O)c1)c1ccc(COc2ccccc2Br)cc1	5	-2	0	8	35*
N=C1S/C(=C\c2ccccc2F)C(=O)N1c1ccc(F)cc1	11	-2	0	0	11*
CC(Sc1nnc(-c2ccco2)n1C)C(=O)Nc1nccs1 (configuration not stated)	-1	6	0	9	21*
COc1ccc(OCc2cc(C(=O)N3CCOCC3)no2)c(Cl)c1	0	4	0	-6	0
O=C(CSc1n[nH]c(-c2cccnc2)n1)Nc1ccc([N+](=O)[O-])cc1	2	3	0	1	10*
Cc1ccc(C)c(S(=O)(=O)Nc2ccc(C(=O)N3CCCCC3)cc2)c1	0	-1	0	-4	14*
O=S(=O)(c1ccccc1)N1CC2CC(Br)C(Br)CC21 (configuration not stated)	0	.	0	.	.
C/C(=N\N=C1\NC(=O)C(CC(=O)Nc2ccc(C)c(Cl)c2)S1)C(C)(C)C (configuration not stated)	3	3	0	2	20*
CCOCCCNC1=C(Cl)C(=O)c2ccccc2C1=O	4	3	2	-16	-1
O=C(Nc1cccc(OC(F)(F)F)c1)[C@@H]1O[C@H](CO)[C@H](O)[C@H](O)[C@H]1O	0	.	0	.	.
COc1ccc(NC(=O)Nc2nnc([C@H]3C[C@H](O)[C@@H](CO)O3)s2)cc1	-2	.	0	.	.
O=c1c(Cl)c(N/N=C/c2ccc(Cl)cc2)cnn1-c1ccccc1	18	3	0	7	16*
O=C(NCc1ccccc1)C1C(c2ccccc2)=Nc2ccccc2N1C(=O)c1ccncc1 (configuration not stated)	-1	.	0	.	.
CCOC1=C2[C@@H](CN(S(=O)(=O)c3ccc(C)cc3)[C@H]2c2ccccc2Cl)[C@H]2C(=O)N(C)C(=O)[C@H]2C1	1	.	0	.	.
O=C(Nc1ccnn1C1CCN(C(=O)CCc2ccc(F)cc2)CC1)C1CCOC1 (configuration not stated)	0	6	0	0	1
CSc1nc(O)c(/C=C2\C=Nc3ccccc32)[nH]1	0	-12	0	1	3
O=S(=O)(Nc1cccc(-c2ccc3nncn3n2)c1)c1ccccc1F	-1	-1	0	-4	13*
Cc1cc2c(cc1C)CSC(c1ccc3ccccc3c1O)SC2	16	1	0	-3	15*
COc1ccc(/C=C2/SC(=S)N(CCCC(=O)Nc3ccc(O)cc3)C2=O)cc1	8	-6	0	2	13*
N#CCC(=O)Nc1ccc(C(=O)Nc2ccc3c(c2)OCO3)cc1	0	11	0	-1	29*
Cc1cc(C(=O)OCC(=O)Nc2sc3c(c2C#N)CCC(C)C3)c2ccccc2n1 (configuration not stated)	14	11	0	0	3
COn1c2c(c3c4no[n+]([O-])c4ccc31)CCCC2	1	-5	0	6	1
Cc1ccc2nc(-c3ccc(SCC(=O)Nc4ccc5c(c4)OCCO5)nc3)[nH]c2c1	-3	-2	0	7	26*
O=C(N/N=C/c1cccs1)c1cc(-c2ccc(Cl)s2)[nH]n1	-1	1	0	11	33*
